Measured values reported in ChEMBL document CHEMBL1250517, “Synthesis and characterization of novel indole derivatives reveal improved therapeutic agents for treatment of ischemia/reperfusion (I/R) injury” (J Med Chem, 2010).

Tests used:
Rattus norvegicus [1] = experiment: Antiinflammatory activity in Wistar rat assessed as inhibition of carrageenan-induced paw edema at 20 mg/kg, po administered prior to carrageenan challenge measured after 5 hrs post carrageenan challenge; type: functional
Rattus norvegicus [2] = experiment: Antiinflammatory activity in Wistar rat assessed as inhibition of carrageenan-induced paw edema at 20 mg/kg, po administered prior to carrageenan challenge measured after 1 hrs post carrageenan challenge; type: functional
Rattus norvegicus [3] = experiment: Antiinflammatory activity in Wistar rat assessed as inhibition of carrageenan-induced paw edema at 20 mg/kg, po administered prior to carrageenan challenge measured after 3 hrs post carrageenan challenge; type: functional
Mus musculus [4] = experiment: Antiinflammatory activity in Kunming mouse assessed as inhibition of xylene-induced ear edema at 20 mg/kg, po; type: functional
PC-12 [5] = experiment: Antioxidant activity against H2O2 scavenging activity in rat PC12 cells assessed as cell survival after 14 hrs by MTT assay; type: functional, cell-based; details: PC-12, 14 h
Procedure, shortened: (§1)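 PC12 cells (rat adrenal medulla pheochromocytoma) are exposed to free radicals. Compound is given either as preincubation before radical exposure or as incubation after exposure. Viability is read by MTT reduction.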

PC-12 [6] = experiment: Antioxidant activity against hydroxyl scavenging activity in rat PC12 cells assessed as cell survival after 14 hrs by MTT assay; type: functional, cell-based; details: PC-12, 14 h; procedure, shortened: as §1
Mus musculus [7] = experiment: Antiinflammatory activity in Kunming mouse assessed as inhibition of xylene-induced ear edema at 10 mg/kg, po; type: functional
Mus musculus [8] = experiment: Antiinflammatory activity in Kunming mouse assessed as inhibition of xylene-induced ear edema at 5 mg/kg, po; type: functional
PC-12 [9] = experiment: Antioxidant activity against nitric oxide scavenging activity in rat PC12 cells assessed as cell survival after 14 hrs by MTT assay; type: functional, cell-based; details: PC-12, 14 h; procedure, shortened: as §1
Rattus norvegicus [10] = experiment: Antiinflammatory activity in ischemia-reperfused Wistar rat assessed as MPO level at 20 mg/kg, ip (RVb = 17.3 +/- 0.8 U/g); type: functional; details: route intraperitoneal
Procedure, shortened: (§2)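 Hind-limb ischemia/reperfusion injury model in rats, with compound at 20 mg/kg. Local injury assessed in skeletal muscle and remote injury in lung. Tissue edema is expressed as wet-to-dry tissue weight ratio. Lipid peroxidation is measured as MDA in plasma and lung, and histology uses H&E-stained sections.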

Rattus norvegicus [11] = experiment: Antiinflammatory activity in ischemia-reperfused Wistar rat assessed as plasma MDA level at 20 mg/kg, ip (RVb = 3.53 +/- 0.34 nmol/mL); type: functional; details: route intraperitoneal; procedure, shortened: as §2
Rattus norvegicus [12] = experiment: Antiinflammatory activity against ischemia-reperfused lung tissue edema Wistar rat assessed as ratio of wet tissue weight to dry tissue weight at 20 mg/kg, ip; type: functional; details: route intraperitoneal; procedure, shortened: as §2
Rattus norvegicus [13] = experiment: Antiinflammatory activity in ischemia-reperfused Wistar rat assessed as TNFalpha level at 20 mg/kg, ip (RVb = 123.4 +/- 8.9 pg/mL); type: functional; details: route intraperitoneal; procedure, shortened: as §2
Rattus norvegicus [14] = experiment: Antiinflammatory activity against ischemia-reperfused muscle tissue edema Wistar rat assessed as ratio of wet tissue weight to dry tissue weight at 20 mg/kg, ip; type: functional; details: route intraperitoneal; procedure, shortened: as §2
Rattus norvegicus [15] = experiment: Antiinflammatory activity in ischemia-reperfused Wistar rat assessed as lung MDA level at 20 mg/kg, ip measured per gram of tissue (RVb = 72.4 +/- 5.1 nmol); type: functional; details: route intraperitoneal; procedure, shortened: as §2

C[C@H]1O[C@@H](CC=O)OC[C@H]1NC(=O)Cc1ccccc1
inhibition in vivo at 20 mg/kg (Rattus norvegicus [1]): 12.9% | inhibition in vivo at 20 mg/kg (Rattus norvegicus [2]): 18.4% | inhibition in vivo at 20 mg/kg (Rattus norvegicus [3]): 17.5% | inhibition in vivo at 20 mg/kg (Mus musculus [4]): 21.9%

COC(C[C@H]1OC[C@@H](NC(=O)Cc2ccccc2)[C@@H](C)O1)OC
inhibition in vivo at 20 mg/kg (Rattus norvegicus [1]): 17.1% | inhibition in vivo at 20 mg/kg (Rattus norvegicus [2]): 23.6% | inhibition in vivo at 20 mg/kg (Rattus norvegicus [3]): 33.3% | inhibition in vivo at 20 mg/kg (Mus musculus [4]): 38.1%

COc1ccc2[nH]c3c(c2c1)CCN[C@@H]3C[C@H]1OC[C@@H](NC(=O)Cc2ccccc2)[C@@H](C)O1
inhibition in vivo at 20 mg/kg (Rattus norvegicus [1]): 34.3% | inhibition in vivo at 20 mg/kg (Rattus norvegicus [2]): 44.7% | EC50 (PC-12 [5]): 86.8 µM | EC50 (PC-12 [6]): 79.6 µM | inhibition in vivo at 10 mg/kg (Mus musculus [7]): 32.3% | inhibition in vivo at 20 mg/kg (Rattus norvegicus [3]): 52.4% | inhibition in vivo at 5 mg/kg (Mus musculus [8]): 18.1% | inhibition in vivo at 20 mg/kg (Mus musculus [4]): 66% | EC50 (PC-12 [9]): > 100 µM

C[C@H]1O[C@@H](C[C@H]2NCCc3c2[nH]c2ccccc32)OC[C@H]1NC(=O)Cc1ccccc1
inhibition in vivo at 20 mg/kg (Rattus norvegicus [1]): 21.4% | inhibition in vivo at 20 mg/kg (Rattus norvegicus [2]): 34.2% | inhibition in vivo at 20 mg/kg (Rattus norvegicus [3]): 47.6% | inhibition in vivo at 20 mg/kg (Mus musculus [4]): 44.4%

COC(=O)[C@@H]1Cc2c([nH]c3ccccc23)[C@@H](C[C@H]2OC[C@@H](NC(=O)Cc3ccccc3)[C@@H](C)O2)N1
inhibition in vivo at 20 mg/kg (Rattus norvegicus [1]): 35.7% | inhibition in vivo at 20 mg/kg (Rattus norvegicus [2]): 39.5% | EC50 (PC-12 [5]): 91.6 µM | EC50 (PC-12 [6]): 88.1 µM | inhibition in vivo at 10 mg/kg (Mus musculus [7]): 30.1% | inhibition in vivo at 20 mg/kg (Rattus norvegicus [3]): 49.2% | inhibition in vivo at 5 mg/kg (Mus musculus [8]): 16.8% | inhibition in vivo at 20 mg/kg (Mus musculus [4]): 60% | EC50 (PC-12 [9]): > 100 µM

COC(=O)[C@@H]1Cc2c([nH]c3ccccc23)[C@H](C[C@H]2OC[C@@H](NC(=O)Cc3ccccc3)[C@@H](C)O2)N1
inhibition in vivo at 20 mg/kg (Rattus norvegicus [1]): 20% | inhibition in vivo at 20 mg/kg (Rattus norvegicus [2]): 28.9% | inhibition in vivo at 20 mg/kg (Rattus norvegicus [3]): 38.1% | inhibition in vivo at 20 mg/kg (Mus musculus [4]): 40.6%

COc1ccc2[nH]c3c(c2c1)CCN[C@@H]3C[C@H]1OC[C@@H](N)[C@@H](C)O1
inhibition in vivo at 20 mg/kg (Rattus norvegicus [1]): 57.1% | Activity (Rattus norvegicus [10]): 10.7 U/g | inhibition in vivo at 20 mg/kg (Rattus norvegicus [2]): 31.5% | Activity (Rattus norvegicus [11]): 2.05 nmol/mL | Ratio (Rattus norvegicus [12]): 3.98 | EC50 (PC-12 [5]): 32.5 µM | EC50 (PC-12 [6]): 25.7 µM | inhibition in vivo at 10 mg/kg (Mus musculus [7]): 57.8% | inhibition in vivo at 20 mg/kg (Rattus norvegicus [3]): 68.5% | Activity (Rattus norvegicus [13]): 76.6 pg/mL | Ratio (Rattus norvegicus [14]): 4.03 | inhibition in vivo at 5 mg/kg (Mus musculus [8]): 30.5% | inhibition in vivo at 20 mg/kg (Mus musculus [4]): 81.5% | Activity (Rattus norvegicus [15]): 49.5 nmol | EC50 (PC-12 [9]): 88.5 µM

C[C@H]1O[C@@H](C[C@H]2NCCc3c2[nH]c2ccccc32)OC[C@H]1N
inhibition in vivo at 20 mg/kg (Rattus norvegicus [1]): 30% | inhibition in vivo at 20 mg/kg (Rattus norvegicus [2]): 21% | inhibition in vivo at 20 mg/kg (Rattus norvegicus [3]): 59.7% | inhibition in vivo at 20 mg/kg (Mus musculus [4]): 50.4%

COC(=O)[C@@H]1Cc2c([nH]c3ccccc23)[C@@H](C[C@H]2OC[C@@H](N)[C@@H](C)O2)N1
inhibition in vivo at 20 mg/kg (Rattus norvegicus [1]): 48.6% | inhibition in vivo at 20 mg/kg (Rattus norvegicus [2]): 26.3% | EC50 (PC-12 [5]): 45.7 µM | EC50 (PC-12 [6]): 50.9 µM | inhibition in vivo at 10 mg/kg (Mus musculus [7]): 60% | inhibition in vivo at 20 mg/kg (Rattus norvegicus [3]): 61.4% | inhibition in vivo at 5 mg/kg (Mus musculus [8]): 35.2% | inhibition in vivo at 20 mg/kg (Mus musculus [4]): 74.3% | EC50 (PC-12 [9]): 96.3 µM

COC(=O)[C@@H]1Cc2c([nH]c3ccccc23)[C@H](C[C@H]2OC[C@@H](N)[C@@H](C)O2)N1
inhibition in vivo at 20 mg/kg (Rattus norvegicus [1]): 27.1% | inhibition in vivo at 20 mg/kg (Rattus norvegicus [2]): 15.8% | inhibition in vivo at 20 mg/kg (Rattus norvegicus [3]): 39.7% | inhibition in vivo at 20 mg/kg (Mus musculus [4]): 45.1%

COc1ccc2c(c1)c(CC(=O)O)c(C)n2C(=O)c1ccc(Cl)cc1 [INDOMETHACIN]
inhibition in vivo at 20 mg/kg (Rattus norvegicus [1]): 54.3% | inhibition in vivo at 20 mg/kg (Rattus norvegicus [2]): 47.3% | inhibition in vivo at 10 mg/kg (Mus musculus [7]): 73.6% | inhibition in vivo at 20 mg/kg (Rattus norvegicus [3]): 65.1%

COc1ccc2[nH]cc(CCNC(C)=O)c2c1 [MELATONIN]
Activity (Rattus norvegicus [10]): 8.6 U/g | Activity (Rattus norvegicus [11]): 1.75 nmol/mL | Ratio (Rattus norvegicus [12]): 3.55 | Activity (Rattus norvegicus [13]): 53.6 pg/mL | Ratio (Rattus norvegicus [14]): 3.21 | Activity (Rattus norvegicus [15]): 40.6 nmol
